Assay results: ChEMBL document CHEMBL1132657, “CoMFA study of novel phenyl ring-substituted 3alpha-(diphenylmethoxy)tropane analogues at the dopamine transporter” (J Med Chem, 1999)

Columns and labels:
[1] = target: T1, Sodium-dependent dopamine transporter (Rattus norvegicus, UniProt P23977); assay: Displacement of [3H]WIN-35428 binding to the dopamine transporter in rat caudate putamen tissue.; type: tissue-based
[2] = target: T1, Sodium-dependent dopamine transporter; assay: Inhibition of [3H]dopamine uptake in rat caudate putamen tissue.; type: functional, tissue-based
Procedure, shortened: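 Rat caudate putamen chopped into 225 µm slices, in oxygenated Krebs-HEPES at 37 °C. Stopped with ice-cold buffer and filtered; accumulated label extracted in methanol/HCl and counted by scintillation. Specific uptake; IC50 by linear regression on the linear portion of the concentration–response curve.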

T1 sequence (P23977 whole entry): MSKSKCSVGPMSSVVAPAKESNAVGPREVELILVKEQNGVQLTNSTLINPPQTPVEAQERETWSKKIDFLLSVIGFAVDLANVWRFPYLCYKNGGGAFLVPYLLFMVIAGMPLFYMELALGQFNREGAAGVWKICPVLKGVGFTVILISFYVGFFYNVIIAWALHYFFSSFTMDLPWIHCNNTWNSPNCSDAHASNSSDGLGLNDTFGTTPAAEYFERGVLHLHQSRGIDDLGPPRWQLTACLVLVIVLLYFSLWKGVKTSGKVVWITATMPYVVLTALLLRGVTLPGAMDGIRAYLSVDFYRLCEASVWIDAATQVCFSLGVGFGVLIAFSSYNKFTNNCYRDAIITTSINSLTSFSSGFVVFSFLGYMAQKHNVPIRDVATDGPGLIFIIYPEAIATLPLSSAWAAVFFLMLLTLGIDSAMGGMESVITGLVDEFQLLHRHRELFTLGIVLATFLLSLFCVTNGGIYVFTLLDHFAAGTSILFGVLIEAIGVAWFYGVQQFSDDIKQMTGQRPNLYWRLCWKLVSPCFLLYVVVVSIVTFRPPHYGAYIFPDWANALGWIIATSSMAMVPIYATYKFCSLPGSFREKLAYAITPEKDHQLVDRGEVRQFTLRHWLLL

SMILES	Ki [1] [nM]	IC50 [2] [nM]
Cc1cccc(C(O[C@H]2C[C@H]3CC[C@@H](C2)N3C)c2ccccc2)c1 (stereo not given in full)	78	226
CN1[C@@H]2CC[C@H]1C[C@@H](OC(c1ccccc1)c1cccc(Br)c1)C2 (stereo not given in full)	27	104
CN1[C@@H]2CC[C@H]1C[C@@H](OC(c1ccccc1)c1ccc(F)c(F)c1)C2 (stereo not given in full)	27.9	181
CN1[C@@H]2CC[C@H]1C[C@@H](OC(c1ccc(F)cc1)c1cccc(Cl)c1)C2 (stereo not given in full)	23.4	123
CN1[C@@H]2CC[C@H]1C[C@@H](OC(c1ccccc1)c1cccc([N+](=O)[O-])c1)C2 (stereo not given in full)	187	795
CN1[C@@H]2CC[C@H]1C[C@@H](OC(c1ccc(F)cc1)c1cccc(C(F)(F)F)c1)C2 (stereo not given in full)	88.1	182
CN1[C@@H]2CC[C@H]1C[C@@H](OC(c1ccccc1)c1ccccc1Cl)C2 (stereo not given in full)	–	977
CN1[C@@H]2CC[C@H]1C[C@@H](OC(c1ccc(F)cc1)c1ccc(Br)cc1)C2 (stereo not given in full)	15.2	27.2
CN1[C@@H]2CC[C@H]1C[C@@H](OC(c1ccc(F)cc1)c1cccc(Br)c1)C2 (stereo not given in full)	38.2	179
CN1[C@@H]2CC[C@H]1C[C@@H](OC(c1ccc(F)cc1)c1cccc(F)c1)C2 (stereo not given in full)	–	139
Cc1cccc(C(O[C@H]2C[C@H]3CC[C@@H](C2)N3C)c2ccc(F)cc2)c1 (stereo not given in full)	30.9	108
